In ChEMBL document CHEMBL1240473, “Synthesis and bioassay of aminosulfonyl-1,3,4-oxadiazoles and their interconversion to 1,3,4-thiadiazoles” (2010):

Assays:
Assay type in all cases: functional
[1] = Antioxidant activity assessed as nitric oxide scavenging activity at 100 uM after 120 min by Griess assay
Method in brief: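 Sodium nitroprusside (5 mM) in phosphate buffer pH 7.4 was incubated with test compound dissolved in dioxane/methanol at 25 °C for 120 min. A solvent-only control was run in parallel. Aliquots were mixed 1:1 with Griess reagent (1% sulfanilamide, 0.1% N-naphthylethylenediamine dihydrochloride, 2% o-phosphoric acid in water).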

[2] = system: Radical scavenging activity; experiment: Antioxidant activity assessed as DPPH free radical scavenging activity at 100 uM after 20 mins
Method in brief: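 Compound solutions were added to DPPH in dioxane/ethanol and kept at ambient temperature for 20 min, then absorbance was read at 517 nm. Percent inhibition = (A_control − A_sample)/A_control × 100, […].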

Staphylococcus aureus [3] = experiment: Antimicrobial activity against Staphylococcus aureus NCIM 5021 at 100 ug/disk after 24 hrs by agar disc-diffusion method; conditions: NCIM 5021, 24 h, read-out: DIZ
Method in brief: (§1)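 Agar disc diffusion with NCIM strains. Sterile 6 mm filter-paper discs were moistened with compound in DMSO at 100 or 200 per disc and placed on agar plates pre-inoculated with each organism. Plates were incubated at 37 °C. Growth-inhibition zone diameter was read at 24 h for bacteria and 48 h for fungi.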

Staphylococcus aureus [4] = experiment: Antimicrobial activity against Staphylococcus aureus NCIM 5021 at 200 ug/disk after 24 hrs by agar disc-diffusion method; conditions: NCIM 5021, 24 h, read-out: DIZ; method in brief: as §1
Bacillus subtilis [5] = experiment: Antimicrobial activity against Bacillus subtilis NCIM 2063 at 100 ug/disk after 24 hrs by agar disc-diffusion method; conditions: NCIM 2063, 24 h, read-out: DIZ; method in brief: as §1
Bacillus subtilis [6] = experiment: Antimicrobial activity against Bacillus subtilis NCIM 2063 at 200 ug/disk after 24 hrs by agar disc-diffusion method; conditions: NCIM 2063, 24 h, read-out: DIZ; method in brief: as §1
Klebsiella pneumoniae [7] = experiment: Antimicrobial activity against Klebsiella pneumoniae NCIM 2957 at 100 ug/disk after 24 hrs by agar disc-diffusion method; conditions: NCIM 2957, 24 h, read-out: DIZ; method in brief: as §1
Klebsiella pneumoniae [8] = experiment: Antimicrobial activity against Klebsiella pneumoniae NCIM 2957 at 200 ug/disk after 24 hrs by agar disc-diffusion method; conditions: NCIM 2957, 24 h, read-out: DIZ; method in brief: as §1
Proteus vulgaris [9] = experiment: Antimicrobial activity against Proteus vulgaris NCIM 2027 at 100 ug/disk after 24 hrs by agar disc-diffusion method; conditions: NCIM 2027, 24 h, read-out: DIZ
Proteus vulgaris [10] = experiment: Antimicrobial activity against Proteus vulgaris NCIM 2027 at 200 ug/disk after 24 hrs by agar disc-diffusion method; conditions: NCIM 2027, 24 h, read-out: DIZ
Fusarium solani [11] = experiment: Antimicrobial activity against Fusarium solani NCIM 1330 at 100 ug/disk after 48 hrs by agar disc-diffusion method; conditions: NCIM 1330, 48 h, read-out: DIZ; method in brief: as §1
Fusarium solani [12] = experiment: Antimicrobial activity against Fusarium solani NCIM 1330 at 200 ug/disk after 48 hrs by agar disc-diffusion method; conditions: NCIM 1330, 48 h, read-out: DIZ; method in brief: as §1
Curvularia lunata [13] = experiment: Antimicrobial activity against Curvularia lunata NCIM 716 at 100 ug/disk after 48 hrs by agar disc-diffusion method; conditions: NCIM 716, 48 h, read-out: DIZ; method in brief: as §1
Curvularia lunata [14] = experiment: Antimicrobial activity against Curvularia lunata NCIM 716 at 200 ug/disk after 48 hrs by agar disc-diffusion method; conditions: NCIM 716, 48 h, read-out: DIZ; method in brief: as §1
Aspergillus niger [15] = experiment: Antimicrobial activity against Aspergillus niger NCIM 596 at 100 ug/disk after 48 hrs by agar disc-diffusion method; conditions: NCIM 596, 48 h, read-out: DIZ; method in brief: as §1
Aspergillus niger [16] = experiment: Antimicrobial activity against Aspergillus niger NCIM 596 at 200 ug/disk after 48 hrs by agar disc-diffusion method; conditions: NCIM 596, 48 h, read-out: DIZ; method in brief: as §1

SMILES	Activity [1] [%]	Activity [2] [%]	zone of inhibition at 100 µg/disc (Staphylococcus aureus [3]) [mm]	zone of inhibition at 200 µg/disc (Staphylococcus aureus [4]) [mm]	zone of inhibition at 100 µg/disc (Bacillus subtilis [5]) [mm]	zone of inhibition at 200 µg/disc (Bacillus subtilis [6]) [mm]	zone of inhibition at 100 µg/disc (Klebsiella pneumoniae [7]) [mm]	zone of inhibition at 200 µg/disc (Klebsiella pneumoniae [8]) [mm]	zone of inhibition at 100 µg/disc (Proteus vulgaris [9]) [mm]	zone of inhibition at 200 µg/disc (Proteus vulgaris [10]) [mm]	zone of inhibition at 100 µg/disc (Fusarium solani [11]) [mm]	zone of inhibition at 200 µg/disc (Fusarium solani [12]) [mm]	zone of inhibition at 100 µg/disc (Curvularia lunata [13]) [mm]	zone of inhibition at 200 µg/disc (Curvularia lunata [14]) [mm]	zone of inhibition at 100 µg/disc (Aspergillus niger [15]) [mm]	zone of inhibition at 200 µg/disc (Aspergillus niger [16]) [mm]
O=S(=O)(Cc1nnc(CS(=O)(=O)c2ccc(Cl)cc2)o1)Nc1ccc(Cl)cc1	69.4	71	13	15	12	14	11	13	13	14	17	19	14	18	16	18
Cc1ccc(NS(=O)(=O)Cc2nnc(CS(=O)(=O)c3ccc(C)cc3)o2)cc1	57.2	58.6	12	15	11	13	10	12	10	12	14	18	15	17	13	15
Cc1ccc(NS(=O)(=O)Cc2nnc(-c3ccc(C)cc3)s2)cc1	29.4	32.3	20	23	22	24	18	19	13	15	19	22	21	24	17	18
O=C1O[C@H]([C@@H](O)CO)C(O)=C1O	96.9	95.4	–	–	–	–	–	–	–	–	–	–	–	–	–	–
O=S(=O)(Cc1nnc(-c2ccccc2)s1)Nc1ccccc1	25.4	27.8	19	22	18	20	14	17	15	16	22	24	24	25	19	21
O=S(=O)(Cc1nnc(CS(=O)(=O)c2ccccc2)o1)Nc1ccccc1	66.8	64.7	13	14	12	15	11	12	12	14	13	16	16	20	14	17
O=S(=O)(Cc1nnc(-c2ccc(Cl)cc2)o1)Nc1ccc(Cl)cc1	70.5	69.6	12	14	11	13	9	10	10	11	14	16	13	15	11	13
